Assay results: ChEMBL document CHEMBL1667822, “Selective antagonists of mouse trace amine-associated receptor 1 (mTAAR1): discovery of EPPTB (RO5212773)” (Bioorg Med Chem Lett, 2011)

Assays:
[1] = molecular target: Trace amine-associated receptor 1 (Rattus norvegicus, UniProt Q923Y9); assay: Inhibition of rat TAAR1
Outline: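 In vitro cAMP functional assay with antagonism read as reversal of the response to the endogenous agonist beta-PEA. Efficacy was scaled so that 100% equals 0% minimum stimulation. Residual beta-PEA stimulation was taken at the highest test-compound concentration. Values are means of at least two independent experiments, with duplicates typically within a twofold margin.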

[2] = Cmax in mouse at 5 mg/kg, ip; assay type: ADME, organism-based; set-up: dose 5 mg/kg, route intraperitoneal; conditions: in vivo
Outline: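 Single-dose pharmacokinetics in mice comparing parenteral routes: intravenous at 2.5 mg/kg and intraperitoneal at 5 mg/kg. Plasma concentrations were followed over time. Bioavailability was derived for the ip route, and Cmax was taken from the ip plasma profile.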

[3] = molecular target: Melatonin receptor type 1A (Homo sapiens) (UniProt P48039); assay: Displacement of [125I]2-iodomelatonin from human recombinant MT1 receptor expressed in CHO cells; assay type: cell-based; conditions: concentration not given here
[4] = molecular target: Adenosine receptor A3 (Homo sapiens) (UniProt P0DMS8); assay: Displacement of [3H]AB-MECA from human recombinant A3 receptor expressed in HEK293 cells; assay type: cell-based; conditions: concentration not given here
[5] = molecular target: Vasopressin V1a receptor (Homo sapiens) (UniProt P37288); assay: Displacement of [3H]AVP from human recombinant V1a receptor expressed in H recombinant CHO cells; assay type: cell-based; conditions: concentration not given here
Chain of Vasopressin V1a receptor (Homo sapiens) (P37288 whole entry, looked up): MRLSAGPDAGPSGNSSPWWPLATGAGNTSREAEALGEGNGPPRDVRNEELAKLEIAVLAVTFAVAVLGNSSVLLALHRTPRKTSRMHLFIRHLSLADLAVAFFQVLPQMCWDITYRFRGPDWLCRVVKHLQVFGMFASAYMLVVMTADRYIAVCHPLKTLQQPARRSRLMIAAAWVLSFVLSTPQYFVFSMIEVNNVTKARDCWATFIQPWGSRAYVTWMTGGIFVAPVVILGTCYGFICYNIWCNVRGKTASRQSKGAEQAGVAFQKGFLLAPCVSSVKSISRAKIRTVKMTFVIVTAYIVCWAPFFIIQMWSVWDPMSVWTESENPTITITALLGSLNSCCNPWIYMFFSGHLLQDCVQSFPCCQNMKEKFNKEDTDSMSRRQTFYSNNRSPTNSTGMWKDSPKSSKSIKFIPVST

Chain of Melatonin receptor type 1A (Homo sapiens) (P48039 whole entry): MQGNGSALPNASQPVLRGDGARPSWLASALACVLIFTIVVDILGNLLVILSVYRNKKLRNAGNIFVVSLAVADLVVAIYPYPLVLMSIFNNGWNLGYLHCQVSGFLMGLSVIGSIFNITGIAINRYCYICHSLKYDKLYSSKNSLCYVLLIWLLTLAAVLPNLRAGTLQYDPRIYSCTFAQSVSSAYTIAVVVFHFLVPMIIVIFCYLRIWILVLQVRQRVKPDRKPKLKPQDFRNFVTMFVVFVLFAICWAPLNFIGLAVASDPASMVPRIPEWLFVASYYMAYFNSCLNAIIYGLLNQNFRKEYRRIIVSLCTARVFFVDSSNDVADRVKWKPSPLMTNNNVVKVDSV
Chain of Adenosine receptor A3 (Homo sapiens) (P0DMS8 whole entry): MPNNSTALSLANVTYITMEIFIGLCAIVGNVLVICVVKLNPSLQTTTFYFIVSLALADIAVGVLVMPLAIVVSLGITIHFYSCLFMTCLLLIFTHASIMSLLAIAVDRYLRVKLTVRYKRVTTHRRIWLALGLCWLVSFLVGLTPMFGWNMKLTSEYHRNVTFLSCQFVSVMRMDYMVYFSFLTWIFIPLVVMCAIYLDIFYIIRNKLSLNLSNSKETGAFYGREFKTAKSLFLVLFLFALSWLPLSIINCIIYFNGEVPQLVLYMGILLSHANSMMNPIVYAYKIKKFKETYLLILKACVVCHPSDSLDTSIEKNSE
Chain of Trace amine-associated receptor 1 (Q923Y9 whole entry): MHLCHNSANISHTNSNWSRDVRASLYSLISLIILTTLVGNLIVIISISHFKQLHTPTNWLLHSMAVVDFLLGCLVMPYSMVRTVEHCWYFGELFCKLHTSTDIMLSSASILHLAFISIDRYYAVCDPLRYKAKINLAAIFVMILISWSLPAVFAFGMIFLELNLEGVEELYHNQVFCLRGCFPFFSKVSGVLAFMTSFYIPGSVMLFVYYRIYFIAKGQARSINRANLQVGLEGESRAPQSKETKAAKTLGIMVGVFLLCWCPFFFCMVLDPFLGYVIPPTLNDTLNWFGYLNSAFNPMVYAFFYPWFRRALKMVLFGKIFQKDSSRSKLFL

CCOc1cccc(NC(=O)c2ccc(N3CCCC3)c(C(F)(F)F)c2)c1
Ki [1]: 942 nM | Cmax [2]: 590 ng/mL | inhibition [3]: 54% | inhibition [4]: 80% | inhibition [5]: 9%
